Pyk2 oligo antag = Pyk2 (human) oligomerization antagonism; Q14289; Q293 cells, Pyk2 FERM NanoBiT luminescence; hits give low values; z-score (the deposit names both 25 µM and 10 µM); 99,000 tested, 0.83% active;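 active means Z-score of -3 or lower, scaled per plate to the spread of control and sample wells; inactive means z-score above -3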;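 further: negative z-score means lost luminescence so less FERM oligomerization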
Target sequence (Q14289 whole entry, looked up): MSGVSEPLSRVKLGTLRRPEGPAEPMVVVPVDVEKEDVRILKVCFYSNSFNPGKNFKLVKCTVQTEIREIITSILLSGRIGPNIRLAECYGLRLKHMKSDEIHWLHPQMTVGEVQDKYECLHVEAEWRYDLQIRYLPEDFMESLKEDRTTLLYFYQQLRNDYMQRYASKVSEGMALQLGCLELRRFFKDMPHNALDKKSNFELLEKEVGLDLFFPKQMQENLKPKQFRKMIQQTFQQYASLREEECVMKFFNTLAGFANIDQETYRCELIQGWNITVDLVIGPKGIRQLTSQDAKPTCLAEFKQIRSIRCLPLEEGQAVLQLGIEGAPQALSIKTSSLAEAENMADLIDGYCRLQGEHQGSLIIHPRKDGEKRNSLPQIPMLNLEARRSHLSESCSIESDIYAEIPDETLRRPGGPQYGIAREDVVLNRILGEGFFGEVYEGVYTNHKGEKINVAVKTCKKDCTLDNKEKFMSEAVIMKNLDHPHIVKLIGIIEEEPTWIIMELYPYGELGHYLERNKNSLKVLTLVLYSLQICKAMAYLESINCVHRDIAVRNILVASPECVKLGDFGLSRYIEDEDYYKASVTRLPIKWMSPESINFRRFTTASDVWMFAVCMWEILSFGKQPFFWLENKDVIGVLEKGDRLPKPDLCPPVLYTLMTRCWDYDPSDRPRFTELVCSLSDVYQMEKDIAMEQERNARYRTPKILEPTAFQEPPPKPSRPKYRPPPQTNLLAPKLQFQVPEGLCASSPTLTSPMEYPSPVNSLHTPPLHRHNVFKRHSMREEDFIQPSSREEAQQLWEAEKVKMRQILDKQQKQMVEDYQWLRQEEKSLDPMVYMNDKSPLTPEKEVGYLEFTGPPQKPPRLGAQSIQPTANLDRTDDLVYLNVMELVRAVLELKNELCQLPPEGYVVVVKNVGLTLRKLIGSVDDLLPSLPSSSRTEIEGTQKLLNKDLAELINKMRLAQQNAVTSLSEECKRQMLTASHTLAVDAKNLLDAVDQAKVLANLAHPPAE
E coli WT exp = blocks growth of wild type E. coli BW25113; AID 710; OD600 absorbance; 98,000 tested, 0.15% active; growth inhibition, % at 100 µM;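 active means growth inhibition above about 50% at one test dose, limit read from the data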;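 further: growth measured after 20 h incubation at 37 °C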
CD11b adhes inh = inhibitors of human CD11b/CD18 binding to fibrinogen; P05107+P11215; K562 CD11b/CD18 adhesion to fibrinogen, ATPlite luminescence; Mn2+ added to activate the integrin; AID 1497; 93,000 tested, 0.54% active; inhibition, % at 10 µM;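 active means primary inhibition of 50% or more at 10 µM, then 40% or more on retest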
CD11b adhes enh = CD11b/CD18-fibrinogen binding enhancement; activation, % at 10 µM; K562 CD11b/CD18 adhesion to fibrinogen, ATPlite luminescence; 93,000 tested, 0.07% active;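 active means 10 µM primary screen giving 50% or more activity, confirmed by 40% or more on retest at that dose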
tolC growth inh = blocks growth of E. coli BW25113 tolC mutant; growth inhibition, % at 10 µM (by protocol); OD615; 65,000 tested, 2.2% active;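 active means growth inhibition at or above a cutoff equal to the mean over every tested compound plus 3 SD, cut at about 60% in these data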;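 further: growth measured after 20 h incubation at 37 °C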
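test system = E. coli BW25113 ΔtolC::kan bacteria | medium = LB with kanamycin 50 µg/mL | signal = OD at 615 nm | schedule = 37 °C, 20 h exposure | evaluation = % inhibition of E. coli growth | compound dosing = one dose of 10 µM final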
A number is an active result; – = inactive; · = no result shown. Hits are enriched below; roughly 2.3% of the tested compounds scored in any of these assays.

SMILES	Pyk2 oligo antag	E coli WT exp	CD11b adhes inh	CD11b adhes enh	tolC growth inh
N#C/C(Cn1c[n+](NC(=O)Nc2ccccc2)cn1)=N/O	–	–	–	–	–
Cc1cc(=S)n(-c2ccccc2)n1C	–	–	–	–	–
CCCOc1ccc([N+](=O)[O-])cc1C1NC(=S)NC(c2ccccc2)=C1C(=O)OCC (stereo unspecified)	-4.1	–	·	·	·
CCOC(=O)CSc1nc(C)cc(C)c1C#N	–	–	–	–	·
O=C1N/C(=N/Nc2ccccc2)S/C1=C\c1ccccc1	–	–	79.2	–	·
CCOc1ccc(S(=O)(=O)n2cnc3cc(C)c(C)cc32)cc1	–	–	–	–	–
CC(Oc1ccc(Cl)cc1Cl)C(=O)Nc1ccncc1 (stereo unspecified)	–	–	57.1	–	–
COc1ccc(-n2ncc3c(N(C)C4CCCCC4)ncnc32)cc1	·	·	·	·	76
Cc1ccc(OCc2nc(C#N)c(N3CCN(Cc4ccccc4)CC3)o2)cc1	–	–	·	·	64
N#Cc1nc(COc2ccccc2)oc1N1CCN(Cc2ccccc2)CC1	–	–	·	·	67
Cn1c(SCC(=O)NCc2ccccc2)nnc1C1CC1	–	–	–	–	–
CC(=O)c1cccc(NC(=O)CSCc2ccccc2)c1	–	–	–	–	·
CCc1nc(C)cn1S(=O)(=O)c1cc(C)c(OC)cc1C	·	–	–	–	–
Cc1ccc2nc(C3CCN(C(=O)c4ccco4)CC3)[nH]c2c1	–	–	–	–	–
CCCCn1c(=O)[nH]c(=O)c2c1nc(-c1ccsc1)n2Cc1ccccc1	-3.1	–	–	–	·
Cc1sc2ncnc(NCC(C)(C)N3CCOCC3)c2c1C	–	–	67.5	–	·
CC(NC(=O)Nc1nnc(C(F)(F)F)s1)(C(F)(F)F)C(F)(F)F	–	71.0	99.4	–	–
COC(=O)Nc1ccc(S(=O)(=O)N2CCCCCC2)cc1	–	–	·	·	–
COc1ccc(-c2csc(NC(=O)C3CCCCN3S(=O)(=O)c3ccccc3)n2)cc1 (stereo unspecified)	-3.36	–	–	–	·
O=C(O)CCN1C(=O)/C(=C/c2ccc(-c3nc4ccccc4s3)o2)SC1=S	–	–	64	–	·
CCCCCCn1c(NCC)nc2c1c(=O)n(C)c(=O)n2C	–	–	73	–	–
COc1ccc(C(=O)C(CN2CCOCC2)c2ccccc2)cc1F (stereo unspecified)	–	–	–	–	78.2
C[N+]1=C2CCCCCN2C(O)(c2ccccc2)C1 (stereo unspecified)	–	–	–	–	–
COc1ccc(C2C(C(C)=O)=C(C)N=c3s/c(=C\c4ccc5c(c4)OCO5)c(=O)n32)c(OC)c1 (stereo unspecified)	–	·	·	·	–
CCOc1ccccc1C(=O)NC(C(=O)OCC(=O)Nc1nnc(-c2ccccc2)o1)C(C)C (stereo unspecified)	–	–	·	·	86.8
SMILES	Pyk2 oligo antag	E coli WT exp	CD11b adhes inh	CD11b adhes enh	tolC growth inh
c1ccc(CCCNc2ncnc3nc[nH]c23)cc1	·	–	–	–	–
Cc1c(Cl)cccc1NC(=S)NN1CCOCC1	–	–	–	–	·
C=CCNc1oc(Cc2cccc3ccccc23)nc1C#N	·	–	–	–	–
COCCCn1cnc2c(c1=O)c1nc3ccccc3nc1n2CCc1ccccc1	–	–	–	–	–
CC(Oc1ccc(Cl)cc1Cl)C(=O)Nc1ccc(S(=O)(=O)Nc2cnc3ccccc3n2)cc1 (stereo unspecified)	·	–	78.0	–	·
OCCn1c(-c2ccc3c(c2)OCO3)csc1=Nc1ccccc1	–	–	–	–	76
COC(=O)c1ccccc1NS(=O)(=O)c1ccc2c3c(cccc13)C(=O)N2	-3.67	·	–	–	–
CCN1CCN(S(=O)(=O)c2cc(OC)ccc2OC)CC1	–	–	–	–	–
Cc1nc2nc(-c3ccco3)[nH]n2c(=O)c1Cc1ccccc1	–	–	–	–	72.3
CCN1/C(=C2\C(=O)N(C)C(=S)N2C)C=Cc2ccccc21	·	·	–	–	·
Cc1ccc(C)c(Cn2nnc3c(=O)[nH]c(C4CCN(C(=O)c5cccs5)CC4)nc32)c1	–	–	–	–	64.1
Cn1c(Sc2nc3ccccc3n2C)nc2ccccc21	–	–	–	–	–
